3 molecules from ChEMBL document CHEMBL1212790, “Triclosan resistance of Pseudomonas aeruginosa PAO1 is due to FabV, a triclosan-resistant enoyl-acyl carrier protein reductase” (2010) can be followed below.

Values after ≈ are worked out from the molar mass of the structure shown. Active and inactive are the calls of the source. No cut-off for these calls is given here.

As a reminder, the Km is the substrate concentration at which the rate is half of its maximum. The term Vmax denotes the top rate of the reaction or transport when substrate is in excess. One may read the MIC as the lowest concentration found to suppress growth. In general, inhibition refers to the percentage by which the read-out fell short of the control.

Data set [1] concerns Pseudomonas aeruginosa. As to the kind of experiment: Activity of Pseudomonas aeruginosa PA0170 fabV in presence of 100 uM NADH. In a few lines: (§1)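 Cell extracts (2 μg) of the P. aeruginosa deletion strains (PAO170 ΔfabV, PAO272 ΔfabI) were assayed for NADH-dependent enoyl-ACP reductase activity in 70 μl of 0.1 M sodium phosphate pH 7.5 with 0.1 mM NADH. Reactions were started with 100 μM trans-2-decenoyl-ACP and run with or without 15 μg/ml triclosan. Values are means plus standard deviations of three experiments.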

Data set [2] concerns Escherichia coli. As to the kind of experiment: Antibacterial activity against Escherichia coli W3110 containing empty vector pBluescript at 37 deg C. The format is functional. The method, boiled down: (§2)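 Triclosan MIC on LB agar plates carrying serial dilutions of triclosan; cells plated and plates incubated at 37°C. MIC taken as the triclosan concentration of the first plate without growth. E. coli hosts (W3110, MG1655) carried pBluescript SK(+)-derived plasmids encoding fabV or fabI, or the empty vector.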

Data set [3] concerns Escherichia coli. As to the kind of experiment: Antibacterial activity against Escherichia coli MG1655 containing empty vector pBluescript assessed as microbial growth inhibition. The format is functional. In a few lines: as §2
Data set [4] has as its system Pseudomonas aeruginosa. The data set can be described thus: Inhibition of Pseudomonas aeruginosa PA0170 fabV assessed as reduction of [1-14C]acetate incorporation into phospholipids.
Data set [5] addresses T1, Enoyl-[acyl-carrier-protein] reductase [NADH] FabI (Pseudomonas aeruginosa) (UniProt Q9ZFE4).
T1 sequence (whole entry): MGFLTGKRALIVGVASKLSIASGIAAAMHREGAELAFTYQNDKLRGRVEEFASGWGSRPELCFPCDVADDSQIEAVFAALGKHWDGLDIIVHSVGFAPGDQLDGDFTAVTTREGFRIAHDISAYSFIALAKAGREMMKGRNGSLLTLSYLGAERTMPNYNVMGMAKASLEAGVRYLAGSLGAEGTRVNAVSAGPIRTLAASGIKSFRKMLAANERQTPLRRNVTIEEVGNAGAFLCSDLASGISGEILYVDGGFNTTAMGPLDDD
As to the kind of experiment: Inhibition of Pseudomonas aeruginosa fabI activity assessed as conversion of 3-hydroxydecanoyl-ACP to trans-2-decenoyl-ACP at 10 ug/ml in presence of 2.5 M urea. The method, boiled down: (§3)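 3-Hydroxydecanoyl-ACP dehydrated to trans-2-decenoyl-ACP with E. coli FabZ, then split into tubes holding dried triclosan (added from an ethanol stock and dried down). Purified His-tagged PaFabV or PaFabI added; reduction in 0.1 M sodium phosphate pH 7.0 with NADH, 1 h. Products resolved by conformationally sensitive PAGE with 2.5 M urea and Coomassie staining.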

Data set [6] relates to Escherichia coli. The data set can be described thus: Antibacterial activity against Escherichia coli W3110 containing pZL16 expressing sPseudomonas aeruginosa fabV gene assessed as microbial growth inhibition. The format is functional. The method, boiled down:
as §2

The subject of data set [7] is Escherichia coli. The data set can be described thus: Antibacterial activity against Escherichia coli W3110 containing pZL17 expressing Pseudomonas aeruginosa fabI gene assessed as microbial growth inhibition. In kind it is functional. In a few lines:
as §2

The test system of data set [8] is Escherichia coli. As to the kind of experiment: Antibacterial activity against Escherichia coli MG1655 pZL16 expressing Pseudomonas aeruginosa fabV gene assessed as microbial growth inhibition. The format is functional. In a few lines: as §2
Data set [9] has as its system Pseudomonas aeruginosa. As to the kind of experiment: Antibacterial activity against Pseudomonas aeruginosa PA0170 lacking fabV gene assessed as microbial growth inhibition.
Data set [10] has as its system Pseudomonas aeruginosa. As to the kind of experiment: Antibacterial activity against Pseudomonas aeruginosa PA01 assessed as microbial growth inhibition. In kind it is functional.
The test system of data set [11] is Pseudomonas aeruginosa. The data set can be described thus: Antibacterial activity against Pseudomonas aeruginosa PA0272 lacking fabI assessed as microbial growth inhibition.
Data set [12] has as its system Escherichia coli. The data set can be described thus: Antibacterial activity against Escherichia coli W3110 containing pZL19 expressing sEscherichia coli fabI gene assessed as microbial growth inhibition. The format is functional. In a few lines: as §2
Data set [13] relates to Pseudomonas aeruginosa. As to the kind of experiment: Inhibition of wild type Pseudomonas aeruginosa ENR at 15 ug/ml. The method, boiled down:
(§4)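 Cell-extract ENR assay (70 μl) in 0.1 M sodium phosphate pH 7.5 with 0.1 mM NADH and 2 μg of cell extract. Started with 100 μM trans-2-decenoyl-ACP, with or without 15 μg/ml triclosan. NADH-dependent activity followed as the drop in A340. Means plus standard deviations of three experiments.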

Data set [14] has as its target T1, Enoyl-[acyl-carrier-protein] reductase [NADH] FabI (Pseudomonas aeruginosa). The data set can be described thus: Inhibition of Pseudomonas aeruginosa PAO272 fabI assessed as reduction of Enoyl-[acyl-carrier-protein] reductase activity at 15 ug/ml. The method, boiled down:
as §4

Data set [15] concerns Escherichia coli. As to the kind of experiment: Antibacterial activity against Escherichia coli MG1655 containing pZL19 expressing Escherichia coli fabI gene assessed as microbial growth inhibition. In kind it is functional. The method, boiled down:
as §2

The test system of data set [16] is Escherichia coli. The data set can be described thus: Antibacterial activity against Escherichia coli MG1655 pZL17 expressing Pseudomonas aeruginosa fabI gene assessed as microbial growth inhibition. The format is functional. The method, boiled down: as §2
For data set [17], the system named is Pseudomonas aeruginosa. As to the kind of experiment: Inhibition of Pseudomonas aeruginosa fabV activity assessed as conversion of […] at 1000 ug/ml in presence of 2.5 M urea. In a few lines:
as §3

Data set [18] deals with T1, Enoyl-[acyl-carrier-protein] reductase [NADH] FabI (Pseudomonas aeruginosa). As to the kind of experiment: Inhibition of Pseudomonas aeruginosa PAO272 fabI assessed as reduction of [1-14C]acetate incorporation into phospholipids.
The subject of data set [19] is Pseudomonas aeruginosa. The data set can be described thus: Inhibition of Pseudomonas aeruginosa PA0170 fabV assessed as reduction of Enoyl-[acyl-carrier-protein] reductase activity at 15 ug/ml. In a few lines:
as §4

The test system of data set [20] is Pseudomonas aeruginosa. As to the kind of experiment: Inhibition of wild type Pseudomonas aeruginosa ENR assessed as reduction of [1-14C]acetate incorporation into phospholipids.
Compound in data set [21]: C/C=C/C(=O)SCCNC(=O)CCNC(=O)[C@@H](O)C(C)(C)COP(=O)(O)OP(=O)(O)OC[C@H]1O[C@@H](n2cnc3c(N)ncnc32)[C@H](O)[C@@H]1OP(=O)(O)O
As to the kind of experiment: Inhibition of Pseudomonas aeruginosa PAO272 fabI in presence of 100 uM NADH. The method, boiled down:
as §1

For `C/C=C/C(=O)SCCNC(=O)CCNC(=O)[C@@H](O)C(C)(C)COP(=O)(O)OP(=O)(O)OC[C@H]1O[C@@H](n2cnc3c(N)ncnc32)[C@H](O)[C@@H]1OP(=O)(O)O`, in the data set with Pseudomonas aeruginosa [1], the Michaelis-Menten constant (Km) was 704 µM and the maximal velocity (Vmax) is 7.9 nmol/min/mg.
In the case of `Oc1cc(Cl)ccc1Oc1ccc(Cl)cc1Cl` [TRICLOSAN], the MIC with Escherichia coli [2] was 0.2 µg/mL (≈ 0.691 µM); with Escherichia coli [3], 0.2 µg/mL (≈ 0.691 µM); with Escherichia coli [6] it was more than 2000 µg/mL; in the data set on Escherichia coli [7] it was 4 µg/mL (≈ 13.8 µM); in the data set with Escherichia coli [8], more than 2000 µg/mL; with Pseudomonas aeruginosa [9], 1 µg/mL (≈ 3.45 µM). In addition, the MIC is more than 2000 µg/mL in the data set on Pseudomonas aeruginosa [10]; more than 2000 µg/mL in the data set with Pseudomonas aeruginosa [11]; 3 µg/mL (≈ 10.4 µM) in the data set on Escherichia coli [12]; 3 µg/mL (≈ 10.4 µM) in the data set on Escherichia coli [15]; 4 µg/mL (≈ 13.8 µM) with Escherichia coli [16]. The inhibition result (in the data set with Pseudomonas aeruginosa [4]; in data set [5]) was “Active” throughout. Also, the inhibition with Pseudomonas aeruginosa [13] amounted to 29%; in the data set on Pseudomonas aeruginosa [19] it was 15%. For the same molecule, the inhibition entry (in [14]; in the data set with Pseudomonas aeruginosa [17]; in data set [18]; in the data set with Pseudomonas aeruginosa [20]) was “inactive” each time.

B1: Enoyl-[acyl-carrier-protein] reductase [NADH] FabI (Pseudomonas aeruginosa), Q9ZFE4 (protein)
chain: MGFLTGKRALIVGVASKLSIASGIAAAMHREGAELAFTYQNDKLRGRVEEFASGWGSRPELCFPCDVADDSQIEAVFAALGKHWDGLDIIVHSVGFAPGDQLDGDFTAVTTREGFRIAHDISAYSFIALAKAGREMMKGRNGSLLTLSYLGAERTMPNYNVMGMAKASLEAGVRYLAGSLGAEGTRVNAVSAGPIRTLAASGIKSFRKMLAANERQTPLRRNVTIEEVGNAGAFLCSDLASGISGEILYVDGGFNTTAMGPLDDD
For B1, in [21], the Km was 4.7 µM and the maximum rate (Vmax) was determined as 1.5 nmol/min/mg.
